Screening results (PubChem BioAssay)
Sampled rows, rich in hits. Any-hit rate of the full collection: about 3.9%.
APP 5'UTR act = APP 5'UTR luciferase reporter activation | 190,000 compounds, 1% hits | AID 1276 | activation, % at 2 µM | SH-SY5Y APP 5'UTR luciferase reporter, luminescence; zero percent = DMSO vehicle wells;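 active = activation above a set limit, based on mean plus 3 SD of controls, cut at about 140% in these data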
Rad51 HR inh = blocks human Rad51 in homologous recombination; AID 1385; 200,000 compounds, 0.085% hits; Q06609; hRad51 DNA strand exchange, fluorescence dequenching; inhibition, % at 10 µM;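 active = inhibition above 40% at the single screening dose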;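 note: 0% = DMSO control wells and 100% = blanks with heterologous ssDNA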
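System: human Rad51 nucleoprotein filaments preassembled on unlabelled ssDNA. Reagent: labelled 47-mer dsDNA for strand exchange. Schedule: 30-min compound preincubation and 15-min exchange, both room temperature. Measured by: FRET fluorescence dequenching, excitation 485 nm, emission 520 nm. Read-out: Fluorescence-based percent inhibition, control- and blank-normalised. Benchmarks: plate controls and plate blanks.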
FLuc stim CS = firefly luciferase counter-screen for stimulation assays. ATPlite luciferase biochemical, luminescence, 10 min; 0 = ATP-free wells, 1 = DMSO control. activation factor at 10 µM. 200,000 tested, under 10 active. AID 1027;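 active = luciferase activation factor, scaled between plate controls, of at least 2 with compound at 10 µM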
Target sequence (P08659 whole entry, looked up): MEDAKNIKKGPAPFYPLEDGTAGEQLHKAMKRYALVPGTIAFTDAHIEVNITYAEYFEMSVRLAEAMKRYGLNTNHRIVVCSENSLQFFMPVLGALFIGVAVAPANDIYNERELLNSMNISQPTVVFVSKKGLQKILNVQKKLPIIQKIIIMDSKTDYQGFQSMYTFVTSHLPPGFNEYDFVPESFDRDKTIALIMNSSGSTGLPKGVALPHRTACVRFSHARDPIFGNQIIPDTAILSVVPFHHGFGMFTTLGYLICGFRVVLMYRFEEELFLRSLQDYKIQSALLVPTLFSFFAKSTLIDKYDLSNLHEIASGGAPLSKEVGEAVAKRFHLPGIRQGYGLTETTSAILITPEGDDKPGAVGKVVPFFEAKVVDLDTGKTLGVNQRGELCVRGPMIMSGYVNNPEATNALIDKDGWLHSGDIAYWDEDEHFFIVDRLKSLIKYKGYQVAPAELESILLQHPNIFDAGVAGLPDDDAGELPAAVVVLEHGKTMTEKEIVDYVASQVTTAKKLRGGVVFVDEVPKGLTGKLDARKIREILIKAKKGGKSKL
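Assay system: Luciferase/luciferin detection reagent, cell-free biochemical luciferase assay / Read-out: luciferase activation / Benchmarks: No-ATP low control, compound-free enzyme-plus-ATP high control / Medium: PBS buffer for ATP / Detection: luminescence measurement of luciferase light output / Schedule: 10 min at ambient temperature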
STAT1 activator = STAT1 signaling activation | NIH 3T3 STAT1-luciferase reporter, IFN-gamma, luminescence; 100% = IFN-gamma alone, no compound | activation (% of control), % at 5.5 µM | 200,000 compounds, 2.6% hits;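 active = activation above the screen-wide mean activation plus 3 SD, cut at about 130% in these data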;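 note: raw ratio to IFN-gamma control signal so 100% means no change and 0% no light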
FLuc inhib CS = Photinus pyralis luciferase inhibition counter-screen. ATPLite firefly luciferase biochemical luminescence, 10 min. inhibition, % at 10 µM. P08659. 200,000 compounds, 1.5% hits;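 active = inhibition above about 50% when tested at 10 µM, limit read from the data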
NF-kB neuron act = compounds increasing NF-kB expression in human neuronal cells; NF-kB reporter expression; hits give high values; fold change at 12.5 µM; 190,000 compounds, 1.6% hits; AID 1239; in the data active = fold change above about 3.3
* = called active by the depositor.

Cc1ccc(C2=NNC3(CCOC(C)(C)C3)S2)cc1 (centres undefined) was read as APP 5'UTR act 177.9*, Rad51 HR inh -1.2, FLuc stim CS 1, STAT1 activator 114.3, FLuc inhib CS 4.0 and NF-kB neuron act 2.9.
For CC(=O)c1cccc2c(O)c(C3=Nc4ccccc4C3=O)[nH]c12 the results were APP 5'UTR act 105.2, Rad51 HR inh -1.6, FLuc stim CS 0.7, STAT1 activator 104.6, FLuc inhib CS 30.6 and NF-kB neuron act 4.14*.
Screening O=C(/C=C/c1ccccc1[N+](=O)[O-])Nc1ccccc1 returned APP 5'UTR act 172.3*, Rad51 HR inh 14.1, FLuc stim CS 0.5, STAT1 activator 128.1, FLuc inhib CS 50.2* and NF-kB neuron act 8.32*.
For Nc1nc2c(s1)CCc1c-2cnn1-c1ccccc1 the results were APP 5'UTR act 138.0*, Rad51 HR inh 9.7, FLuc stim CS 0.5, STAT1 activator 155.3*, FLuc inhib CS 48.1 and NF-kB neuron act 3.42*.
Screening O=C1OC(c2ccccc2)=N/C1=C\N1CCCCC1 returned APP 5'UTR act 93.2, Rad51 HR inh -11.8, FLuc stim CS 0.8, STAT1 activator 142.9*, FLuc inhib CS 23.0 and NF-kB neuron act 2.41.
For O=C1CN(C(=S)NC(=O)c2ccc(-c3ccccc3)cc2)CCN1 the results were APP 5'UTR act 19.0, Rad51 HR inh -0.7, FLuc stim CS 1, STAT1 activator 132.9*, FLuc inhib CS 4.4 and NF-kB neuron act 1.57.
Screening COc1cccc(/C=N/n2c(-c3cc(C)[nH]n3)n[nH]c2=S)c1O returned Rad51 HR inh 8.8.
`CCOc1ccc2nc(NC(=O)CSc3ccc(Cl)cc3)sc2c1` gave APP 5'UTR act -14.2, Rad51 HR inh -5.8, FLuc stim CS 1, STAT1 activator 97.2, FLuc inhib CS -3.5 and NF-kB neuron act 1.12.
For COc1cccc(C(=O)N/N=c2\sc3ccccc3n2C)c1 the results were APP 5'UTR act -1.4, Rad51 HR inh 18.7, FLuc stim CS 0.9, STAT1 activator 106.1, FLuc inhib CS 13.8 and NF-kB neuron act 0.94.
`COc1ccccc1C(=O)Nc1ccc(N2CCN(C(C)=O)CC2)cc1` gave APP 5'UTR act -17.3, Rad51 HR inh 20.8, FLuc stim CS 1, STAT1 activator 106.1, FLuc inhib CS 1.2 and NF-kB neuron act 1.15.
`Cc1ccc(OCC(=O)N2CCCc3ccccc32)cc1` gave APP 5'UTR act 29.6, Rad51 HR inh 0.6, FLuc stim CS 1, STAT1 activator 109.0, FLuc inhib CS 4.0 and NF-kB neuron act 1.33.
O=C(c1ccccc1)N1CCc2ccccc21 was read as APP 5'UTR act -5.8, Rad51 HR inh -2.2, FLuc stim CS 1, STAT1 activator 94.8, FLuc inhib CS -0.7 and NF-kB neuron act 1.04.
Screening O=c1oc(Nc2ccccc2Cl)nc2ccccc12 returned APP 5'UTR act 48.5, Rad51 HR inh -0.4, FLuc stim CS 0.9, STAT1 activator 123.4, FLuc inhib CS 11.9 and NF-kB neuron act 2.41.
`O=C(CCSc1ccccc1)NC1CCCCCC1` gave APP 5'UTR act -3.9, Rad51 HR inh -4.0, FLuc stim CS 1, STAT1 activator 143.9*, FLuc inhib CS 4.1 and NF-kB neuron act 1.15.
Screening CC(C)(C)c1ccccc1NC(=S)NC1CCCCC1 returned APP 5'UTR act 22.9, Rad51 HR inh -5.8, FLuc stim CS 1.1, STAT1 activator 87.4, FLuc inhib CS -5.0 and NF-kB neuron act 1.08.
COC(c1ccccc1)c1nnc(CCC(=O)N(C)Cc2cccc(-n3cccn3)c2)o1 (centres undefined) was read as APP 5'UTR act 39.2, Rad51 HR inh 6.4, FLuc stim CS 1, STAT1 activator 131.3*, FLuc inhib CS -1.1 and NF-kB neuron act 2.44.
`CCc1c(O)cc(=O)n(-c2ccccc2)c1-c1ccccc1` gave APP 5'UTR act 3.1, Rad51 HR inh -4.1, FLuc stim CS 1, STAT1 activator 98.8, FLuc inhib CS -2.1 and NF-kB neuron act 1.02.
`Cc1onc(-c2ccccc2)c1CNS(=O)(=O)c1cccc(Br)c1` gave Rad51 HR inh 21.6.
Screening CC(=O)NC1=NN(C(C)=O)C(c2ccc(C)cc2)S1 (centres undefined) returned APP 5'UTR act 15.2, Rad51 HR inh -5.7, FLuc stim CS 1.1, STAT1 activator 97.5, FLuc inhib CS -5.1 and NF-kB neuron act 1.3.
